{"data": "Measured values pooled from the literature", "ACHE": "Acetylcholinesterase (ACHE, Homo sapiens, UniProt P22303)", "note": "Protocols differ between the studies behind these lines."}
{"SMILES": "CC(C)CC(=O)OC[C@H]1O[C@@](C#N)(c2ccc3c(N)ncnn23)[C@H](O)[C@@H]1O", "target": "ACHE", "assay": "enzyme activity, inhibitor", "setting": "20 µM", "endpoint": "inhibition", "result": "3%"}
{"SMILES": "COc1cc(/C=C/C(=O)O)ccc1OCc1cn(CC(=O)Nc2ccc(C)cc2)nn1", "target": "ACHE", "assay": "enzyme activity, inhibitor, Ellman", "setting": "40 µM", "endpoint": "inhibition", "result": "46%"}
{"SMILES": "CCc1ccc(N2C(=O)/C(=C3/C(=O)N(C)c4ccc(Cl)cc43)NC2=S)cc1", "target": "ACHE", "assay": "enzyme activity, inhibitor, Ellman", "setting": "5 µM", "endpoint": "inhibition", "result": "84%"}
{"SMILES": "COc1cc(/C=C/C(=O)O)ccc1OCc1cn(CC(=O)Nc2ccccc2C)nn1", "target": "ACHE", "assay": "enzyme activity, inhibitor, Ellman", "setting": "40 µM", "endpoint": "inhibition", "result": "30.9%"}
{"SMILES": "[2H]c1c([2H])c([C@]2([2H])CCCN2C(=O)C(C)(C)Oc2ccc3cn[nH]c3c2)c([2H])c([2H])c1C([2H])([2H])[2H]", "target": "Ephrin type-A receptor 2 (EPHA2, Homo sapiens, UniProt P29317)", "assay": "binding, competition with immobilised ligand", "setting": "1 µM", "endpoint": "remaining binding", "result": "99%"}
{"SMILES": "CN1C(=O)/C(=N\\Nc2ncc(-c3cc4ccccc4oc3=O)s2)c2cc(Cl)ccc21", "target": "ACHE", "assay": "enzyme activity, inhibitor, Ellman", "setting": "1 µM", "endpoint": "inhibition", "result": "90%"}
{"SMILES": "COc1cc(/C=C/C(=O)O)ccc1OCc1cn(CC(=O)Nc2ccccc2[N+](=O)[O-])nn1", "target": "ACHE", "assay": "enzyme activity, inhibitor, Ellman", "setting": "40 µM", "endpoint": "inhibition", "result": "22.1%"}
{"SMILES": "CCCCC(=O)Nc1ccc(-c2ccc3ncn(CCC)c(=O)c3c2)cn1", "target": "Serine/threonine-protein kinase PknB (pknB, Mycobacterium tuberculosis, UniProt P9WI81)", "assay": "binding, competition with immobilised ligand", "setting": "0.5 µM", "endpoint": "remaining binding", "result": "100%"}
{"SMILES": "C1CO1.C=O.CC(C)(C)CC(C)(C)c1ccc(O)cc1", "target": "Mitogen-activated protein kinase 3 (MAPK3, Homo sapiens, UniProt P27361)", "assay": "enzyme activity, inhibitor, ADP detection", "setting": "10 µM", "endpoint": "inhibition", "result": "45.2%"}
